Measured values as given in ChEMBL document CHEMBL3813634, “Antileishmanial and Cytotoxic Activity of Some Highly Oxidized Abietane Diterpenoids from the Bald Cypress, Taxodium distichum” (J Nat Prod, 2016).

Key:
[1] = tested on: Leishmania amazonensis; test: Antileishmanial activity against transgenic Leishmania amazonensis amastigotes infected in CD-1 mouse peritoneal macrophages assessed as beta-lactamase activity after 72 hrs by nitrocefin dye-based spectrophotometric analysis; type: functional, organism-based
In short: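 Beta-lactamase-expressing promastigotes grown in RPMI 1640 GlutaMAX with HEPES, adenosine, folate, RPMI vitamins, 10% heat-inactivated FBS (pH 6.9); added 5:1 to CD-1 mouse peritoneal macrophages (1 × 10⁵ cells/well) for 24 h at 34 °C, washed twice with HBSS, then exposed to test concentrations for 72 h at 34 °C.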

[2] = Selectivity index, ratio of IC50 for human HT-29 cells to IC50 for Leishmania donovani LV82 promastigotes expressing red fluorescent protein; type: toxicity, cell-based; settings: read-out: Ratio IC50
In short: (§1)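 Selectivity index calculated as HT-29 cytotoxicity IC50 divided by antileishmanial IC50.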

[3] = tested on: Leishmania donovani; test: Antileishmanial activity against Leishmania donovani LV82 promastigotes expressing red fluorescent protein after 72 hrs by flow cytometric analysis; type: functional, organism-based; settings: LV82, 72 h
[4] = Selectivity index, ratio of IC50 for human HT-29 cells to IC50 for Leishmania amazonensis amastigotes; type: toxicity, cell-based; settings: HT-29 cells versus Leishmania amazonensis amastigotes, read-out: Ratio IC50; in short: as §1
[5] = tested on: HT-29; test: Cytotoxicity against human HT-29 cells after 72 hrs by SRB assay; type: cell-based; settings: HT-29, 72 h
In short: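 HT-29 cells, 9500 per well, exposed to a range of concentrations in triplicate for 72 h; 10% DMSO in water as carrier/negative control, paclitaxel positive control.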

With `CC(C)c1cc2c(cc1O)[C@@]1(C)CCCC(C)(C)[C@@H]1CC2` [FERRUGINOL] the IC50 [1] was 15.4 µM, the selectivity ratio [2] was 0.9 and the IC50 [3] was 45.7 µM. The selectivity ratio [4] was 2.5 and the IC50 [5] was 39.4 µM.
`C[C@@H]1[C@H](O)[C@@H](C)/C=C/C=C/C=C/C=C/C=C/C=C/C=C/[C@H](O[C@@H]2O[C@H](C)[C@@H](O)[C@H](N)[C@@H]2O)C[C@@H]2O[C@](O)(C[C@@H](O)C[C@@H](O)[C@H](O)CC[C@@H](O)C[C@@H](O)CC(=O)O[C@H]1C)C[C@H](O)[C@H]2C(=O)O` [AMPHOTERICIN B] gave an IC50 [1] of 0.086 µM.
Work on `CC(C)C1=C(O)C(=O)C2=C(C1=O)[C@@H](O)C[C@H]1C(C)(C)CCC[C@]21C` yielded an IC50 [1] greater than 10 µg/mL and an IC50 [3] greater than 10 µg/mL.
`CC(C)C1=C(O)C(=O)C2=C(C1=O)[C@H](O)C[C@H]1C(C)(C)CCC[C@]21C` [HORMINONE] showed an IC50 [1] greater than 10 µg/mL and an IC50 [3] greater than 10 µg/mL.
Work on `Cc1ccc2c3c1CCCC(C)(C)C3C(=O)C(C(C)C)=C2` (racemic) yielded an IC50 [1] greater than 10 µg/mL and an IC50 [3] greater than 10 µg/mL.
With `CC(C)C1=CC2=CC(=O)[C@H]3C(C)(C)CCC[C@]3(C)C2=C(O)C1=O` [TAXODIONE] the IC50 [1] was 14.3 µM, the selectivity ratio [2] was 1.6 and the IC50 [3] was 1.6 µM. The selectivity ratio [4] was 0.2 and the IC50 [5] was 2.5 µM.
Compound `COCC(=O)[C@H]1C(C)(C)CCC[C@]1(C)C1=C(O)C(=O)C(C(C)C)=CC1=O` has an IC50 [1] of 1.4 µM, a selectivity ratio [2] of 0.6 and an IC50 [3] of 6.9 µM. It also gave a selectivity ratio [4] of 3.2 and an IC50 [5] of 4.4 µM.
`CC(C)c1cc2c(c(O)c1O)[C@@]1(C)CCCC(C)(C)C1=C(O)C2=O` [14-DEOXYCOLEON U] gave an IC50 [1] of 13 µM, a selectivity ratio [2] of less than 0.27 and an IC50 [3] greater than 60 µM. For the same compound, the selectivity ratio [4] was 1 and the IC50 [5] was 13.3 µM.
In the case of `CC(C)c1cc(C=O)c([C@@]2(C)CCCC(C)(C)[C@@H]2C=O)cc1O`, the IC50 [1] is reported as greater than 10 µg/mL and the IC50 [3] is reported as greater than 10 µg/mL.
`Cc1ccc2c3c1CCCC(C)(C)[C@@]3(O)C(=O)C(C(C)C)=C2` showed an IC50 [1] greater than 10 µg/mL and an IC50 [3] greater than 10 µg/mL.
For `CO[C@@H]1C[C@H]2C(C)(C)CCC[C@]2(C)C2=C1C(=O)C(C(C)C)=C(O)C2=O`, the IC50 [1] was greater than 10 µg/mL and the IC50 [3] was greater than 10 µg/mL.
Work on `CC(C)C1=C(O)C(=O)C2=C(CC[C@H]3C(C)(C)CCC[C@]23C)C1=O` [ROYLEANONE] yielded an IC50 [1] greater than 10 µg/mL and an IC50 [3] greater than 10 µg/mL.
In the case of `CC(C)c1cc2c(cc1O)[C@@]1(C)CCCC(C)(C)[C@@H]1[C@@H](O)C2=O`, the IC50 [1] is reported as 17.1 µM, the selectivity ratio [2] is reported as 1.5 and the IC50 [3] is reported as 24.6 µM. It also gave a selectivity ratio [4] of 2.1 and an IC50 [5] of 36 µM.
`CC(C)c1cc2c(cc1O)[C@@]1(C)CCCC(C)(C)[C@@H]1CC2=O` [SUGIOL] gave an IC50 [1] greater than 10 µg/mL and an IC50 [3] greater than 10 µg/mL.
In the case of `Cc1ccc2cc(C(C)C)c(O)c3c2c1CCCC(C)(C)O3`, the IC50 [1] is reported as greater than 10 µg/mL and the IC50 [3] is reported as greater than 10 µg/mL.
For `CC(C)c1cc2c(cc1O)[C@@]1(C)CCCC(C)(C)C1=C(O)C2=O`, the IC50 [1] was greater than 10 µg/mL and the IC50 [3] was greater than 10 µg/mL.
